Assay results from ChEMBL document CHEMBL1157406, “Cytotoxic metabolites from the fungal endophyte Alternaria sp. and their subsequent detection in its host plant Polygonum senegalense” (J Nat Prod, 2008).
Converted amounts (≈) assume the structure as drawn.

What was measured:
[1] = target: T1, Vascular endothelial growth factor receptor 2 (Homo sapiens, UniProt P35968); assay: Inhibition of recombinant VEGFR2
Outline: (§1)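 Purified recombinant kinase, 50 µL reaction. 1 µM [γ-33P]-ATP with substrate; compound added in 10% DMSO. Tested over several concentrations; IC50 in g/mL.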

[2] = target: RAC-alpha serine/threonine-protein kinase (Homo sapiens, UniProt P31749); assay: Inhibition of recombinant AKT1; outline: as §1
Aurora kinase A = target: T2, Aurora kinase A (Homo sapiens, UniProt O14965); assay: Inhibition of recombinant Aurora A; outline: as §1
T2 sequence (O14965 whole entry): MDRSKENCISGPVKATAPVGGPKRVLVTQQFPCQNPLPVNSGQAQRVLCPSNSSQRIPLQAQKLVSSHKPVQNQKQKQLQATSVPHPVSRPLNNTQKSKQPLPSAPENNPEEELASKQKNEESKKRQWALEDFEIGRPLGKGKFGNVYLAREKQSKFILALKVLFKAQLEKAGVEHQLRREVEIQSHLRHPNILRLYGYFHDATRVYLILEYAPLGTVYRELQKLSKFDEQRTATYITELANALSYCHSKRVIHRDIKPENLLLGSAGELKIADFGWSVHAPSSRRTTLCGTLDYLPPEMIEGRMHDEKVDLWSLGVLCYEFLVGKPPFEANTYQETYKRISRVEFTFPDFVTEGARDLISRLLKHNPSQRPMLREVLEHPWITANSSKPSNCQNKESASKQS

[3] = target: Vascular endothelial growth factor receptor 3 (Homo sapiens, UniProt P35916); assay: Inhibition of recombinant VEGFR3; outline: as §1
[4] = target: Platelet-derived growth factor receptor beta (Homo sapiens, UniProt P09619); assay: Inhibition of recombinant PDGFRbeta
[5] = target: Cyclin-dependent kinase 4/cyclin D1 (Homo sapiens, UniProt P11802+P24385); assay: (§2) Inhibition of recombinant CDK4/CycD1; outline: as §1
[6] = target: Mitogen-activated protein kinase kinase kinase 8 (Homo sapiens, UniProt P41279); assay: Inhibition of recombinant COT
Angiopoietin-1 receptor = Angiopoietin-1 receptor (Homo sapiens, UniProt Q02763); assay: Inhibition of recombinant TIE2; outline: as §1
Focal adhesion kinase 1 = Focal adhesion kinase 1 (Homo sapiens, UniProt Q05397); assay: Inhibition of recombinant FAK; outline: as §1
[7] = target: Receptor tyrosine-protein kinase erbB-2 (Homo sapiens, UniProt P04626); assay: Inhibition of recombinant ERBB2; outline: as §1
Ephrin type-B receptor 4 = target: T3, Ephrin type-B receptor 4 (Homo sapiens, UniProt P54760); assay: Inhibition of recombinant EPHB4; outline: as §1
T3 sequence (P54760 whole entry): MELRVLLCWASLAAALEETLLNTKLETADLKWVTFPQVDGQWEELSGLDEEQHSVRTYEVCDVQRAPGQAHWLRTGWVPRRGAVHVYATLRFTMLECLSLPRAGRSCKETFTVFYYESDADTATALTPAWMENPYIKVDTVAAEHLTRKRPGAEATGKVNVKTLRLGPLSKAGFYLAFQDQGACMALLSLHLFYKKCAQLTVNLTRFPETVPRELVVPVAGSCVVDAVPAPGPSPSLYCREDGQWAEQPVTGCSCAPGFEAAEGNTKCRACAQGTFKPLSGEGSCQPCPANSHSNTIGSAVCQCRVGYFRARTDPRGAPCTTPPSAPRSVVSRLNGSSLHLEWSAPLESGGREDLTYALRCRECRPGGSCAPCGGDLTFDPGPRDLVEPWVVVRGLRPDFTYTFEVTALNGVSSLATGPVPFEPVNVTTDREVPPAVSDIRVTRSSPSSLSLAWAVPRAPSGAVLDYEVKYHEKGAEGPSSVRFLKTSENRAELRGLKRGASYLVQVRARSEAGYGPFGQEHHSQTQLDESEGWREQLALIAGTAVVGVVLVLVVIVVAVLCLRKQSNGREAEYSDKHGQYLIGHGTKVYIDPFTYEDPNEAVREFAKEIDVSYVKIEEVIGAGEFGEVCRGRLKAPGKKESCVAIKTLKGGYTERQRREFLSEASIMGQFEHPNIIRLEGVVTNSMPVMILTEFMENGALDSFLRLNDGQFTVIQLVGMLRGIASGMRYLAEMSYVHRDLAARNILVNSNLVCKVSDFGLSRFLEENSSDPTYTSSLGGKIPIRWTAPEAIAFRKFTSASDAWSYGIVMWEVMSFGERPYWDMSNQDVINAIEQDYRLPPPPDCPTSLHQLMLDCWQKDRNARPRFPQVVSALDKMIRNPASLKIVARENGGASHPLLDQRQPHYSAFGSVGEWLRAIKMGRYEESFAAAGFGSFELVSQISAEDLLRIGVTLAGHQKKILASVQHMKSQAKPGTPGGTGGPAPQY

[8] = target: Cyclin-dependent kinase 2 (Homo sapiens, UniProt P24941); assay: Inhibition of recombinant CDK2/CycA; outline: as §1
Insulin receptor = Insulin receptor (Homo sapiens, UniProt P06213); assay: Inhibition of recombinant INSR
[9] = target: Insulin-like growth factor 1 receptor (Homo sapiens, UniProt P08069); assay: Inhibition of recombinant IGF1R; outline: as §1
[10] = target: Serine/threonine-protein kinase B-raf (Homo sapiens, UniProt P15056, V600E); assay: Inhibition of recombinant B-RAF-V600E mutant; outline: as §1
[11] = target: Cyclin-dependent kinase 4/cyclin D1 (Homo sapiens, UniProt P11802); assay: as §2; outline: as §1
Aurora kinase B = Aurora kinase B (Homo sapiens, UniProt Q96GD4); assay: Inhibition of recombinant Aurora B phosphorylation in human HT29 cells; format: cell-based, HT-29
Outline: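 HT29 cells pretreated 90 min with 10 µM staurosporine, then compound 90 min at 37 °C, then calyculin A 30 min. Lysates captured on antibody-coated plates; phospho-histone H3 detected with anti-P-His H3 as the Aurora B read-out.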

[12] = target: T1, Vascular endothelial growth factor receptor 2; assay: Inhibition of recombinant VEGFR2 phosphorylation in human HUE cells; format: cell-based
Outline: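 Human endothelial HUE cells pretreated 90 min with 10 µM staurosporine, compound 90 min at 37 °C, then VEGF165 7 min. Lysates captured on antibody-coated plates; VEGF-R2 autophosphorylation detected with antiphosphotyrosine PY99.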

L5178Y = assay: Cytotoxicity against mouse L5178Y cells by MTT assay; format: functional, cell-based
Outline: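 Mouse L5178Y lymphoma cells; MTT microculture tetrazolium read-out, relative to untreated controls. Vehicle controls with 0.1% EGMME/DMSO. Triplicate wells, experiment repeated three times.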

Receptor tyrosine-protein kinase erbB-2, sequence (P04626 whole entry): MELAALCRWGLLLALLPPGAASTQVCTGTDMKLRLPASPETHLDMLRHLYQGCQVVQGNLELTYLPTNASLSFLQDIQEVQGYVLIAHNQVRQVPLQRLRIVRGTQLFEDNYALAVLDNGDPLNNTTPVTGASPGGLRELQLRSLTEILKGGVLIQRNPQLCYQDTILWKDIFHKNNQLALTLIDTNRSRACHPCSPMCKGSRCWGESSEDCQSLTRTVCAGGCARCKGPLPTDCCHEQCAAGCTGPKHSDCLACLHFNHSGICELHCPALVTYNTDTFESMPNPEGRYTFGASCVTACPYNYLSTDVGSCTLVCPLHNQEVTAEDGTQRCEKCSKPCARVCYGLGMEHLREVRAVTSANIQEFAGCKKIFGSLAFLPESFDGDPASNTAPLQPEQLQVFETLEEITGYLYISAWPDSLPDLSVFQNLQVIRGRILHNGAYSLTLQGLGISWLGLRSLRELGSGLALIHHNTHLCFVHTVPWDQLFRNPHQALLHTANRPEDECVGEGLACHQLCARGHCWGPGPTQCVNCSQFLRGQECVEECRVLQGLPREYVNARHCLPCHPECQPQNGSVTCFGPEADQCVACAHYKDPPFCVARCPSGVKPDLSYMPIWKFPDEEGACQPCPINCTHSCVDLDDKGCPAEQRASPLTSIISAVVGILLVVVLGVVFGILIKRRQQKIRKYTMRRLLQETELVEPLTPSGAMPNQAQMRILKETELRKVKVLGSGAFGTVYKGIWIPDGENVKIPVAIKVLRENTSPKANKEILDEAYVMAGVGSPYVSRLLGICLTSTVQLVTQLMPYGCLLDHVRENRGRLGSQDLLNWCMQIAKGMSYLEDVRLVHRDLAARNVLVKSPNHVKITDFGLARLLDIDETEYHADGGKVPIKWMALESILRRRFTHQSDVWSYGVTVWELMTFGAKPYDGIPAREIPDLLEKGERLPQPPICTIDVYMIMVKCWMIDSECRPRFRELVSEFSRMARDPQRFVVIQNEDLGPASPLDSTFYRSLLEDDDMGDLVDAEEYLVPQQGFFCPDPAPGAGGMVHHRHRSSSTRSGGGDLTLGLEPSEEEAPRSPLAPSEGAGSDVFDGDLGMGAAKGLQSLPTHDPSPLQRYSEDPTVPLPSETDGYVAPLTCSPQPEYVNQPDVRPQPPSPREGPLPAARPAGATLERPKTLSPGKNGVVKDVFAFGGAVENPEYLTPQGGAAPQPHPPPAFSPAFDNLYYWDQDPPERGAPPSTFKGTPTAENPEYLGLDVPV
Platelet-derived growth factor receptor beta, sequence (P09619 whole entry): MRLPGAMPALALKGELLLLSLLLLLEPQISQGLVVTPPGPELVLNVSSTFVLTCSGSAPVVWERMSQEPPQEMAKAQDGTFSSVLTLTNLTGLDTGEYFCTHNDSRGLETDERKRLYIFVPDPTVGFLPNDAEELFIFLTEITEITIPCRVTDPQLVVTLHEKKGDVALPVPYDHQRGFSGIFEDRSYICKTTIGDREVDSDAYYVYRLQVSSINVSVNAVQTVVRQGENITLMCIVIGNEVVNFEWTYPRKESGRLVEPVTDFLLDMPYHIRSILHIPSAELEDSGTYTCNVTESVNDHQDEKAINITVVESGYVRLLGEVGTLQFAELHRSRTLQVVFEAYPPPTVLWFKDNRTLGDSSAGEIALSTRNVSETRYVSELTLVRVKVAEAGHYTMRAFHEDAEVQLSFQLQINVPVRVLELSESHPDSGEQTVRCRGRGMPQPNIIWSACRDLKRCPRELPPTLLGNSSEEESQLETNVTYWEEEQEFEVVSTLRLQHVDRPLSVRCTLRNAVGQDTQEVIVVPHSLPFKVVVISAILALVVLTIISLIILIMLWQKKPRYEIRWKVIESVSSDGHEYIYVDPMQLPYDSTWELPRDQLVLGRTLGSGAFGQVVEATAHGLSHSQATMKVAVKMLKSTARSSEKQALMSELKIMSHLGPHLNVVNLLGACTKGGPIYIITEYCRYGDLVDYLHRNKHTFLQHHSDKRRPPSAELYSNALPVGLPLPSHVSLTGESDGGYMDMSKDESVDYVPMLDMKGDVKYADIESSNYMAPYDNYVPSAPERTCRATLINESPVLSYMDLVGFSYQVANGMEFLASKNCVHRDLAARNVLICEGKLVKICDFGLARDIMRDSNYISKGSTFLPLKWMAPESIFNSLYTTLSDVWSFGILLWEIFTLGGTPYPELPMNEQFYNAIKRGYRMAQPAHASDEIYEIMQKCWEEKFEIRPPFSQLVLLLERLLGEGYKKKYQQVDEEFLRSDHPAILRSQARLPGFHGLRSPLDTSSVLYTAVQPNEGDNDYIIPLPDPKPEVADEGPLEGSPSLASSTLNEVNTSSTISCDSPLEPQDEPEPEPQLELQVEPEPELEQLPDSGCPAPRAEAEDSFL
Serine/threonine-protein kinase B-raf, sequence (P15056 2-766 V600E limits assumed): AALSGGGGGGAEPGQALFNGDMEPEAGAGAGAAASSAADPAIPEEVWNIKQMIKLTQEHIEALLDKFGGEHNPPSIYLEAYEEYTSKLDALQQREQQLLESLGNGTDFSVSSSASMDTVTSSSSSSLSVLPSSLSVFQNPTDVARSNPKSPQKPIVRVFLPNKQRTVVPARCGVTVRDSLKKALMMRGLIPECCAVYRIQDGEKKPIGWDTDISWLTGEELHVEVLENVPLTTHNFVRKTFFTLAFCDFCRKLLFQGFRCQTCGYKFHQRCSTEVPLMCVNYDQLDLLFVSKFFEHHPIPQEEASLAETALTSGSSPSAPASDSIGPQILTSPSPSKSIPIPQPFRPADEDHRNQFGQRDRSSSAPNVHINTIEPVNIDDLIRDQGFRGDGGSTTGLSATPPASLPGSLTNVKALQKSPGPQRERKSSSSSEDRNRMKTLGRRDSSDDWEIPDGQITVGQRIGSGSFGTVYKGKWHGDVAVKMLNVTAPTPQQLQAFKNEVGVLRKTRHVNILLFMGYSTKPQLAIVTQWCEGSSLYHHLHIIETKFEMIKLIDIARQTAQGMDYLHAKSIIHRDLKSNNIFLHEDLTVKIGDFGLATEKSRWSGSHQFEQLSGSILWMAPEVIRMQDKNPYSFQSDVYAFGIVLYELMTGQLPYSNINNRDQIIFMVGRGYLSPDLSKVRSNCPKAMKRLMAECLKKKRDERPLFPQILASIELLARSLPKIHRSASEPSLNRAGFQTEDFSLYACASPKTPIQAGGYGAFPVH
Insulin-like growth factor 1 receptor, sequence (P08069 31-736 limits assumed): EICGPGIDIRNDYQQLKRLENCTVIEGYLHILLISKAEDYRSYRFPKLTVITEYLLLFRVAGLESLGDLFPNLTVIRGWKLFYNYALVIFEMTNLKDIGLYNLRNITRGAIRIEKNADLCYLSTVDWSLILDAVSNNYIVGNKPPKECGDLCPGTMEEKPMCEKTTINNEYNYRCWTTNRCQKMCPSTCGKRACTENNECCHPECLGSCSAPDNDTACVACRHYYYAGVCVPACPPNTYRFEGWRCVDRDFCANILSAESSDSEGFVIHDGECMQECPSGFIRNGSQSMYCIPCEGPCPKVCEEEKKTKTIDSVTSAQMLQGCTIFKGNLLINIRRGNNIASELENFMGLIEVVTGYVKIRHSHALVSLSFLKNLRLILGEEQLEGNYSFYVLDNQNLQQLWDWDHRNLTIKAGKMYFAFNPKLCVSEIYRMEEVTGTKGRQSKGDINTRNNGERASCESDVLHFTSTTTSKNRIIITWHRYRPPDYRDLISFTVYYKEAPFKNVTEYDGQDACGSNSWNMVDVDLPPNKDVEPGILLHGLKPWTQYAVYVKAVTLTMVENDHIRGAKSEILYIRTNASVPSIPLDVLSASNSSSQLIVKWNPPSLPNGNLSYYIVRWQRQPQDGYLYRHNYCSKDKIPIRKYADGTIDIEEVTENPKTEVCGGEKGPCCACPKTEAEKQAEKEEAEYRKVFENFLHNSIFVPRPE
Insulin-like growth factor 1 receptor, sequence (P08069 741-1367 limits assumed): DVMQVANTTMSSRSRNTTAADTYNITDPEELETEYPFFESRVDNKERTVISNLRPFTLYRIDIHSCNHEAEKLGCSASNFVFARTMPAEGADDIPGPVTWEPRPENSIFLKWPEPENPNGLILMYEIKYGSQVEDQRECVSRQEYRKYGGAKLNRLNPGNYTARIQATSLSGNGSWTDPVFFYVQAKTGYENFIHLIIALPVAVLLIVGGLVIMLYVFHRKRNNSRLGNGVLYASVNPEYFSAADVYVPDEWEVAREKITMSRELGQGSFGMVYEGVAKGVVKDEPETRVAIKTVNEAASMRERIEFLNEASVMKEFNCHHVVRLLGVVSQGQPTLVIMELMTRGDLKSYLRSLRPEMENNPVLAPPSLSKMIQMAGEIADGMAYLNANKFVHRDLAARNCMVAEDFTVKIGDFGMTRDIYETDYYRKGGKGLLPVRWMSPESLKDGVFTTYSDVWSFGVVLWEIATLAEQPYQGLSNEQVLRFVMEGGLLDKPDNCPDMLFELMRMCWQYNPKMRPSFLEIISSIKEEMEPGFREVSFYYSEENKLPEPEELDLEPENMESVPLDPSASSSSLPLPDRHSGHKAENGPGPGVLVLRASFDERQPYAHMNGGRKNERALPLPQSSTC
Cyclin-dependent kinase 4/cyclin D1 (Homo sapiens, UniProt P11802+P24385), sequence (P11802 whole entry): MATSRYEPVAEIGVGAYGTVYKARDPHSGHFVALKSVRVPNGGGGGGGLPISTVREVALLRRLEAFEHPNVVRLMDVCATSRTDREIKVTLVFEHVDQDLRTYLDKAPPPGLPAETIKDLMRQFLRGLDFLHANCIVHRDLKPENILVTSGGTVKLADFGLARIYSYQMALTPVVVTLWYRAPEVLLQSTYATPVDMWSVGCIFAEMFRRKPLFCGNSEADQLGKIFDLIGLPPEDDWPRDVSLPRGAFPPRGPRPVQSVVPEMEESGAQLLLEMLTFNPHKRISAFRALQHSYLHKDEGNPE
Cyclin-dependent kinase 4/cyclin D1 (Homo sapiens, UniProt P11802+P24385), sequence (P24385 whole entry): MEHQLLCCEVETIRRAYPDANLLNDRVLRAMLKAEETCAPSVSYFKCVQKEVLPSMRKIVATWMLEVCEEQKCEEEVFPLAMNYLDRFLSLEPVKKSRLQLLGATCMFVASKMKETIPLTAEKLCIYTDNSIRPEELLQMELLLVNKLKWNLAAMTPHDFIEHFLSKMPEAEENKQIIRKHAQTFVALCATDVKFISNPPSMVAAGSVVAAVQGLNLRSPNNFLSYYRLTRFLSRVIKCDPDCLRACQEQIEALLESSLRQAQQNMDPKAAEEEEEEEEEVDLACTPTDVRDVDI

| SMILES | IC50 [1] | IC50 [2] [×10⁻⁵ g/ml] | IC50 (Aurora kinase A) | IC50 [3] [×10⁻⁵ g/ml] | IC50 [4] | IC50 [5] [×10⁻⁵ g/ml] | IC50 [6] [×10⁻⁵ g/ml] | IC50 (Angiopoietin-1 receptor) [×10⁻⁵ g/ml] | IC50 (Focal adhesion kinase 1) [×10⁻⁵ g/ml] | IC50 [7] [×10⁻⁵ g/ml] | IC50 (Ephrin type-B receptor 4) [×10⁻⁵ g/ml] | IC50 [8] [×10⁻⁵ g/ml] | IC50 [9] [×10⁻⁵ g/ml] | IC50 [10] [×10⁻⁵ g/ml] | IC50 ([1]; read-out: IC50 (converted)) [µM] | IC50 (Aurora kinase A; read-out: IC50 (converted)) [µM] | IC50 ([3]; read-out: IC50 (converted)) [µM] | IC50 ([9]; read-out: IC50 (converted)) [µM] | IC50 ([10]; read-out: IC50 (converted)) [µM] | IC50 [11] [µM] | other results |
| --- | --- | --- | --- | --- | --- | --- | --- | --- | --- | --- | --- | --- | --- | --- | --- | --- | --- | --- | --- | --- | --- |
| COc1cc(O)c2c(c1)-c1cc(O)c(O)cc1COC2=O [ALTERLACTONE] | > 1 ×10⁻⁵ g/ml | > 1 | > 1 ×10⁻⁵ g/ml | > 1 | > 1 ×10⁻⁵ g/ml | > 1 | > 1 | > 1 | > 1 | > 1 | > 1 | > 1 | > 1 | > 1 |  |  |  |  |  |  | IC50 (Insulin receptor): > 1 ×10⁻⁵ g/ml |
| COc1cc(O)c(C(=O)O)c(C2=C(C)C[C@@H](O)C2=O)c1 [ALTERNARIENONIC ACID] |  | > 1 |  |  | > 1 ×10⁻⁵ g/ml | > 1 | > 1 | > 1 | > 1 | > 1 | > 1 | > 1 |  |  | 18.3 | 15.8 | 13.3 | 12.9 | 32.3 |  | IC50 (Insulin receptor; read-out: IC50 (converted)): 29.1 µM |
| Cc1cc(O)cc2oc(=O)c3c(O)cc(O)cc3c12 [ALTERNARIOL] | 9.2 ×10⁻⁷ g/ml | > 1 | 7.3 ×10⁻⁷ g/ml |  | 8.9 ×10⁻⁷ g/ml |  |  |  |  |  | > 1 |  |  |  |  |  | 5.03 | 13.2 | 6.2 | 9.29 | IC50 ([6]; read-out: IC50 (converted)): 31 µM; IC50 (Aurora kinase B): 3.87 µM; IC50 [12]: 3.87 µM; IC50 (Angiopoietin-1 receptor; read-out: IC50 (converted)): 27.1 µM; IC50 (Focal adhesion kinase 1; read-out: IC50 (converted)): 9.29 µM; IC50 ([7]; read-out: IC50 (converted)): 36.4 µM; IC50 ([8]; read-out: IC50 (converted)): 12.8 µM; EC50 (L5178Y): 1.7 µg/mL (≈ 6.58 µM) |
| O=C1C[C@H](O)[C@@H]2c3c(ccc(O)c31)-c1ccc(O)c3c1[C@@]2(O)CCC3=O [ALTERTOXIN I] |  | > 1 |  |  |  |  |  |  |  | > 1 |  | > 1 |  |  | 3.97 | 4.82 | 7.95 | 4.82 | 19 | 18.2 | IC50 ([6]; read-out: IC50 (converted)): 15.6 µM; IC50 (Angiopoietin-1 receptor; read-out: IC50 (converted)): 25 µM; IC50 (Focal adhesion kinase 1; read-out: IC50 (converted)): 20.7 µM; IC50 (Ephrin type-B receptor 4; read-out: IC50 (converted)): 25.3 µM |
| COc1cc(O)c2c(c1)C1(OC2=O)C(C)=CC(=O)C1O (stereo not drawn) [TALAROFLAVONE] | > 1 ×10⁻⁵ g/ml | > 1 | > 1 ×10⁻⁵ g/ml | > 1 |  | > 1 | > 1 | > 1 | > 1 | > 1 | > 1 | > 1 | > 1 | > 1 |  |  |  |  |  |  |  |
